Measurements from different studies.
Protocols differ between the studies behind these lines.
Target: Tyrosine-protein kinase Srms (SRMS, Homo sapiens, UniProt Q9H3Y6)

SMILES | effect on | mode | technique | tested at | measurement | value
COc1cc2ncnc(Nc3ccc(Oc4ccccc4)c(C)c3C)c2cc1OC | enzyme activity | inhibitor | – | 1 µM | inhibition | 24%
O=C(NC[C@@H]1[C@H]2CN(C(=O)OCc3cc(C(F)(F)F)cc(C(F)(F)F)c3)C[C@@H]12)c1ccc2[nH]nnc2c1 | cell-free assay | – | competition with immobilised ligand | 1 µM | remaining binding | 83%
O=C1NC(=O)c2cc(Nc3ccc(F)cc3)c(Nc3ccc(F)cc3)cc21 | cell-free assay | – | – | 0.5 µM | remaining signal | 95.5%
O=C(Nc1cnn(-c2csc(C(=O)NC3COC3)c2)c1)Nc1ccccc1Cl | enzyme activity | inhibitor | – | 5 µM | remaining activity | 99.8%
C[C@H](c1ccc(F)cc1)N(Cc1cccc(C(=O)O)c1)C(=O)c1cnc2ccccc2c1 | cell-free assay | – | competition with immobilised ligand | 1 µM | remaining binding | 100%
CC(C)(O)[C@H]1CC[C@H](Nc2ccc3ncc(-c4cccc(C(F)(F)F)c4)n3n2)CC1 | enzyme activity | inhibitor | – | 1 µM | remaining activity | 96.5%
CC(C)(C)c1nc(-c2cccc(NS(=O)(=O)c3c(F)cccc3F)c2F)c(-c2ccnc(N)n2)s1 | enzyme activity | inhibitor | radiometric | 1 µM | remaining activity | 10%
N#CCCc1ccc2c(c1)-c1[nH]c3ccc([N+](=O)[O-])cc3c1CC(=O)N2 | cell-free assay | – | – | 0.5 µM | remaining signal | 78.6%
Cc1cc(-n2nc(Cc3cc(F)cc(C(F)(F)F)c3)nc2C)ccc1C(N)=O | cell-free assay | – | competition with immobilised ligand | 1 µM | remaining binding | 98%
Nc1ncnc2occ(-c3ccc(NC(=O)Nc4cc(C(F)(F)F)ccc4F)cc3)c12 | cell-free assay | inhibitor | – | 20 µM | remaining signal | 0.8%
CN1CC(Oc2cnc(C#N)cc2-c2ccn3nc(NC(=O)C4CC4)cc3c2)C1 | enzyme activity | inhibitor | – | 1 µM | inhibition | 4%
Cc1ccc(C(=O)Nc2ccc(CN3CCN(C)CC3)c(C(F)(F)F)c2)cc1C#Cc1cnc2cccnn12 | enzyme activity | inhibitor | – | 23.5 nM | remaining activity | 40%
FC(F)(F)c1ccc2c(c1)nc(-c1cccnc1)n2C1CC1 | cell-free assay | – | competition with immobilised ligand | 1 µM | remaining binding | 95%
